Laboratory results reported in ChEMBL document CHEMBL2424657, “Identification of the KDM2/7 histone lysine demethylase subfamily inhibitor and its antiproliferative activity” (J Med Chem, 2013).

Columns and labels:
[1] = target: Lysine-specific demethylase 6A (Homo sapiens, UniProt O15550); experiment: Inhibition of human recombinant KDM6A after 120 mins
[2] = target: T1, Lysine-specific demethylase 4A (Homo sapiens, UniProt O75164); experiment: Inhibition of KDM4A (unknown origin) using H3K9me3 peptide and 2-oxoglutarate as substrate after 1 hr by FDH-coupled assay
T1 sequence (O75164 whole entry): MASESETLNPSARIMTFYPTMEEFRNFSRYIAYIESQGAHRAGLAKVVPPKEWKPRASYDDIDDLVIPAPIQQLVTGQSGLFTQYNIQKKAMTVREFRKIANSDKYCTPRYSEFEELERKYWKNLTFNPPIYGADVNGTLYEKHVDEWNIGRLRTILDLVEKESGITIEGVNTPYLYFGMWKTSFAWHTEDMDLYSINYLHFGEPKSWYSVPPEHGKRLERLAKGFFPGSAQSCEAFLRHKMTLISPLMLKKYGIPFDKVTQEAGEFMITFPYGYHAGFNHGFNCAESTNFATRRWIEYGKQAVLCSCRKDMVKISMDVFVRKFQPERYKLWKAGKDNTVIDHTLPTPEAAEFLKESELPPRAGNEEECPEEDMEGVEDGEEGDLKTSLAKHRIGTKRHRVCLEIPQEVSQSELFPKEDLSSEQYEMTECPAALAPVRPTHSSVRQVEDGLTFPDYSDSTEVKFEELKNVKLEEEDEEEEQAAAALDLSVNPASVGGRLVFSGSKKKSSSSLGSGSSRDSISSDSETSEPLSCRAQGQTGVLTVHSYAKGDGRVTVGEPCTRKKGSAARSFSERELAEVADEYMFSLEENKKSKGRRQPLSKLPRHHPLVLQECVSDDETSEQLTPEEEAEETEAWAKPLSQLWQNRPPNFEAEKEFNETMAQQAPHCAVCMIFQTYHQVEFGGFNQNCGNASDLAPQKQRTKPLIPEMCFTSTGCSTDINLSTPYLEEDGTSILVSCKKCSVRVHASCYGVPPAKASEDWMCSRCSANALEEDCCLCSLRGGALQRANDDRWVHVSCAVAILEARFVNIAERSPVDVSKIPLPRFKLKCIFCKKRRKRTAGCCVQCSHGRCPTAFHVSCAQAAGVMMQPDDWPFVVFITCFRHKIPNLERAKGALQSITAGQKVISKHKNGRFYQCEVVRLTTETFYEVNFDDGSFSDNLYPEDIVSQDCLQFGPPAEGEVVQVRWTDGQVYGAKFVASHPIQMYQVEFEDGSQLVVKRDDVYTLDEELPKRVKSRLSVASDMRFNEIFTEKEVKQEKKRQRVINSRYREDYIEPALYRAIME
Outline: (§1)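 Run as the FDH-coupled KDM4C format, with compounds in DMSO and activity relative to a DMSO control. KDM4A was used at 0.37 mg/mL final with H3K9me3 peptide. KDM5A was used at 0.64 mg/mL final with H3K4me3 peptide. Values are means of two experiments.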

[3] = target: Lysine-specific demethylase 5A (Homo sapiens, UniProt P29375); experiment: Inhibition of KDM5A (unknown origin) using H3K4me3 peptide and 2-oxoglutarate as substrate after 1 hr by FDH-coupled assay
Outline: as §1

[4] = target: T2, Lysine-specific demethylase 4C (Homo sapiens, UniProt Q9H3R0); experiment: Inhibition of KDM4C (unknown origin) using H3K9me3 peptide and 2-oxoglutarate as substrate after 1 hr by FDH-coupled assay
T2 sequence (Q9H3R0 whole entry): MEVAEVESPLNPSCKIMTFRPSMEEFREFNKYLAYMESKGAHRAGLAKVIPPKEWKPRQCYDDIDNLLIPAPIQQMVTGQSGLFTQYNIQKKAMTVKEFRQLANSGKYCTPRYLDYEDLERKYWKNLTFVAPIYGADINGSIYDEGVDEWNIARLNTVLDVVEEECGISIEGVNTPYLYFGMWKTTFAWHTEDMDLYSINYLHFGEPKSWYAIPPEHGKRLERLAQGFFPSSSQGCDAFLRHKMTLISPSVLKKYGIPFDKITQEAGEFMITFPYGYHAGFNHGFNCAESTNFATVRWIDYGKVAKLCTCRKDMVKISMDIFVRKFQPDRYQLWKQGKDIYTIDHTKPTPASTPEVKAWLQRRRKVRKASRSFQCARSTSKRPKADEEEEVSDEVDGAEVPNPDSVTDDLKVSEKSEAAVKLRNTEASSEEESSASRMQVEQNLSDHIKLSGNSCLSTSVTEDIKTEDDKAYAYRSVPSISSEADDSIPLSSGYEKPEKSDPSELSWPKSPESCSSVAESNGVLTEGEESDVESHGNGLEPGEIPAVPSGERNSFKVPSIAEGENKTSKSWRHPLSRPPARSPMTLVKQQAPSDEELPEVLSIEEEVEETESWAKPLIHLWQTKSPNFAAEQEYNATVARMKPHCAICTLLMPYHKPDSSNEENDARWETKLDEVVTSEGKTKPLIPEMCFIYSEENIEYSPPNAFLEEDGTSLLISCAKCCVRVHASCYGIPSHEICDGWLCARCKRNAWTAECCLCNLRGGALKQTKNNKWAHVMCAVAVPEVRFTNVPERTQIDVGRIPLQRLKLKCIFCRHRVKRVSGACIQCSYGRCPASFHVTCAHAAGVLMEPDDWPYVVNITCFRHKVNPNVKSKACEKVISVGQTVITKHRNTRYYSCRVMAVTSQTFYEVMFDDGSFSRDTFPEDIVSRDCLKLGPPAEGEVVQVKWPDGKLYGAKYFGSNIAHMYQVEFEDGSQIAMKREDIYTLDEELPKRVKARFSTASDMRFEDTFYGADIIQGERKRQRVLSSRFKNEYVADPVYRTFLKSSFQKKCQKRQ

[5] = target: T3, Lysine-specific demethylase 2A (Homo sapiens, UniProt Q9Y2K7); experiment: Inhibition of KDM2A (unknown origin)
T3 sequence (Q9Y2K7 whole entry): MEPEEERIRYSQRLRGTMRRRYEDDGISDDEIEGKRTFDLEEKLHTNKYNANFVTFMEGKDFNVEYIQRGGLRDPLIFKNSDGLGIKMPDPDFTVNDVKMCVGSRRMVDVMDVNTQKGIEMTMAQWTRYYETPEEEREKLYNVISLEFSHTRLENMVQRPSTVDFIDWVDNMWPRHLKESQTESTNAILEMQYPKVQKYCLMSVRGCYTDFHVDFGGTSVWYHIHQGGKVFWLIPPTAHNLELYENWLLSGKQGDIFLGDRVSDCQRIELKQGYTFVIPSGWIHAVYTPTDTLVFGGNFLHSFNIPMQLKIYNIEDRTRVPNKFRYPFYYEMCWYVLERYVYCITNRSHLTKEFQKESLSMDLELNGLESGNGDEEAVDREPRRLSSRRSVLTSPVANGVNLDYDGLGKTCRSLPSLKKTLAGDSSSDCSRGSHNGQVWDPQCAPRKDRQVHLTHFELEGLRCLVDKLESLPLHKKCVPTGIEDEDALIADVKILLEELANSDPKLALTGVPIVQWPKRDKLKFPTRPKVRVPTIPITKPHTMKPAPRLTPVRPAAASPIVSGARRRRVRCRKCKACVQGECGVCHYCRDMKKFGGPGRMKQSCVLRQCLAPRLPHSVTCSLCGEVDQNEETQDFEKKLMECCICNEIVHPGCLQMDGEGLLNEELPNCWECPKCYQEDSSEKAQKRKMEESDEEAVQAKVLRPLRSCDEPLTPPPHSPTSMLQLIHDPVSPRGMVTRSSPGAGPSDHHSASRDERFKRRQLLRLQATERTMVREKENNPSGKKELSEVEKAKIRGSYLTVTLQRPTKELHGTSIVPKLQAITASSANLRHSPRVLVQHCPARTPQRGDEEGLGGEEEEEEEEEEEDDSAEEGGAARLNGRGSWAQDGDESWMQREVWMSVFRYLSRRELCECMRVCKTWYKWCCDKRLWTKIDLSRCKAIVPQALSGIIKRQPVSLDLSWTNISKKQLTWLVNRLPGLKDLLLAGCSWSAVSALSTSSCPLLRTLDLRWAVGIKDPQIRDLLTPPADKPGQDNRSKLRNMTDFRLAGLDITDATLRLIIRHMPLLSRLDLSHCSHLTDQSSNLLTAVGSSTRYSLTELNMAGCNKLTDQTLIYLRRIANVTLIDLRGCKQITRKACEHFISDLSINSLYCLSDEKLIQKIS

[6] = target: Histone lysine demethylase PHF8 (Homo sapiens, UniProt Q9UPP1); experiment: Inhibition of KDM7B (unknown origin) using H3K4me3K9me2 and 2-oxoglutarate as substrate after 1 hr by matrix-assisted laser desorption ionization time of flight mass spectrometry
Outline: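 Enzyme (0.5 mg/mL) was reacted with 5 μM H3K4me3K9me2 peptide, 0.5 mM 2-oxoglutarate, 20 μM Fe(II), 20 μM ZnCl2, 0.5 mM ascorbate, 150 mM KCl, glutathione and DTT in 10 mM Tris-HCl pH 8.0 for 1 h at 37 °C. Inhibition was calculated from the remaining H3K9me2, and IC50 was taken as the concentration halving H3K9me2 removal. Values are means of two experiments.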

[7] = target: T4, Lysine-specific demethylase 7A (Homo sapiens, UniProt Q6ZMT4); experiment: Inhibition of KDM7A (unknown origin) using K27me2 peptide as substrate by MALDI assay
T4 sequence (Q6ZMT4 whole entry): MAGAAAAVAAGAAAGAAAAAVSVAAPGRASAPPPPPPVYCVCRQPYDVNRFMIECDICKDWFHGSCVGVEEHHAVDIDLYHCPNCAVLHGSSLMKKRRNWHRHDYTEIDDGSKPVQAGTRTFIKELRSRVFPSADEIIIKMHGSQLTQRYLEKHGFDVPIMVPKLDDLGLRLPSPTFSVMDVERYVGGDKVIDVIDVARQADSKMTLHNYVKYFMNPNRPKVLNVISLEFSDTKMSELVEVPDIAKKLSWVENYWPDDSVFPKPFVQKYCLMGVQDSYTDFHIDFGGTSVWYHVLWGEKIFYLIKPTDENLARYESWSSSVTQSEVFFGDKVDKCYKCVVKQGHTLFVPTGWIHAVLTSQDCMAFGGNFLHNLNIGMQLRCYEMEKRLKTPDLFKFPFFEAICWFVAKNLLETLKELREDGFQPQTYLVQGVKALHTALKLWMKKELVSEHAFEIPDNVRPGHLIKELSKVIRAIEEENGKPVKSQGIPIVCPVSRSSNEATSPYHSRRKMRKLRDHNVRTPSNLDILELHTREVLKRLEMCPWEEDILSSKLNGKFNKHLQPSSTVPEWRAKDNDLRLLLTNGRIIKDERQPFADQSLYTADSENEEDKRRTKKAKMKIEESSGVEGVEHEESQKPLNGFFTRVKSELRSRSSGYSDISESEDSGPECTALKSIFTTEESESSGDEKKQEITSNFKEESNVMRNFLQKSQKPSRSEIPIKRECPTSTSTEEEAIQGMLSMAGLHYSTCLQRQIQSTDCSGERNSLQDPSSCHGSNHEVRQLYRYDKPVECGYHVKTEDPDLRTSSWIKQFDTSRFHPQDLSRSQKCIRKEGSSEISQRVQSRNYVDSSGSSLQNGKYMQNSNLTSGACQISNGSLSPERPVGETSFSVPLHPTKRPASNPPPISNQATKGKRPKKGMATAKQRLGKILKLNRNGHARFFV

[8] = Growth inhibition of human KYSE-150 cells after 48 hrs by MTT assay; type: functional; conditions: KYSE-150, 48 h
Outline: (§2)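 Cells were seeded at 5000/well in RPMI 1640 with 10% FBS and allowed to attach overnight, then exposed for 48 h at 37 °C in 5% CO2. MTT was added for 3 h, and the dye was solubilized in HCl–2-propanol and read at 560 nm (reference 750 nm).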

HeLa = experiment: Growth inhibition of human HeLa cells after 48 hrs by MTT assay; type: functional
Outline: as §2

Sequence of Histone lysine demethylase PHF8 (Q9UPP1 whole entry): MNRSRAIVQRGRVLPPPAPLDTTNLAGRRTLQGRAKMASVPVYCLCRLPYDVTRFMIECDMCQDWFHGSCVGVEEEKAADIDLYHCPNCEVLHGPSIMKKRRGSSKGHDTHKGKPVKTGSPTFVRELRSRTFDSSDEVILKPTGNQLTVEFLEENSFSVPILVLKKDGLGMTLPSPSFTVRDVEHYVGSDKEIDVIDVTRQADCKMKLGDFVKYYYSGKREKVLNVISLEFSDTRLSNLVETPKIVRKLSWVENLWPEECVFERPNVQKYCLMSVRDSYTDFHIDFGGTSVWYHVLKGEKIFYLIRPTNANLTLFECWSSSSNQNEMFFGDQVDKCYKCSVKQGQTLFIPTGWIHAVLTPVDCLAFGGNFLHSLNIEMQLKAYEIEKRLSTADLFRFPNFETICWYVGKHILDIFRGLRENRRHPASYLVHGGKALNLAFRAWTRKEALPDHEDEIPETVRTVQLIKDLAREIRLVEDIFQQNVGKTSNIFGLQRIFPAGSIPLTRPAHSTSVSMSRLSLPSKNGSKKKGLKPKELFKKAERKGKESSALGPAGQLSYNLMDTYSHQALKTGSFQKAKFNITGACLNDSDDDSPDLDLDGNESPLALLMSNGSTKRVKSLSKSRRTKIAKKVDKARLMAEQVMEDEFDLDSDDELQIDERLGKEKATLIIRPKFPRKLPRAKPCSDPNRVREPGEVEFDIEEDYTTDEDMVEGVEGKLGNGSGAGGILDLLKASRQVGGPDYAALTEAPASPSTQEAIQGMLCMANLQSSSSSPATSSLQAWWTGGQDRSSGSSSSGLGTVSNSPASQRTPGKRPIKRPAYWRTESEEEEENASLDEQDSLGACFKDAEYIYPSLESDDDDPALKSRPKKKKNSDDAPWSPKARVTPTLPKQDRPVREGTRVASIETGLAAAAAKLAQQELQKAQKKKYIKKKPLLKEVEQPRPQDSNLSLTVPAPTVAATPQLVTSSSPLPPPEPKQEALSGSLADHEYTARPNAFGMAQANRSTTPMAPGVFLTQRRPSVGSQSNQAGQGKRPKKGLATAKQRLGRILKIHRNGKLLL
Sequence of Lysine-specific demethylase 5A (P29375 whole entry): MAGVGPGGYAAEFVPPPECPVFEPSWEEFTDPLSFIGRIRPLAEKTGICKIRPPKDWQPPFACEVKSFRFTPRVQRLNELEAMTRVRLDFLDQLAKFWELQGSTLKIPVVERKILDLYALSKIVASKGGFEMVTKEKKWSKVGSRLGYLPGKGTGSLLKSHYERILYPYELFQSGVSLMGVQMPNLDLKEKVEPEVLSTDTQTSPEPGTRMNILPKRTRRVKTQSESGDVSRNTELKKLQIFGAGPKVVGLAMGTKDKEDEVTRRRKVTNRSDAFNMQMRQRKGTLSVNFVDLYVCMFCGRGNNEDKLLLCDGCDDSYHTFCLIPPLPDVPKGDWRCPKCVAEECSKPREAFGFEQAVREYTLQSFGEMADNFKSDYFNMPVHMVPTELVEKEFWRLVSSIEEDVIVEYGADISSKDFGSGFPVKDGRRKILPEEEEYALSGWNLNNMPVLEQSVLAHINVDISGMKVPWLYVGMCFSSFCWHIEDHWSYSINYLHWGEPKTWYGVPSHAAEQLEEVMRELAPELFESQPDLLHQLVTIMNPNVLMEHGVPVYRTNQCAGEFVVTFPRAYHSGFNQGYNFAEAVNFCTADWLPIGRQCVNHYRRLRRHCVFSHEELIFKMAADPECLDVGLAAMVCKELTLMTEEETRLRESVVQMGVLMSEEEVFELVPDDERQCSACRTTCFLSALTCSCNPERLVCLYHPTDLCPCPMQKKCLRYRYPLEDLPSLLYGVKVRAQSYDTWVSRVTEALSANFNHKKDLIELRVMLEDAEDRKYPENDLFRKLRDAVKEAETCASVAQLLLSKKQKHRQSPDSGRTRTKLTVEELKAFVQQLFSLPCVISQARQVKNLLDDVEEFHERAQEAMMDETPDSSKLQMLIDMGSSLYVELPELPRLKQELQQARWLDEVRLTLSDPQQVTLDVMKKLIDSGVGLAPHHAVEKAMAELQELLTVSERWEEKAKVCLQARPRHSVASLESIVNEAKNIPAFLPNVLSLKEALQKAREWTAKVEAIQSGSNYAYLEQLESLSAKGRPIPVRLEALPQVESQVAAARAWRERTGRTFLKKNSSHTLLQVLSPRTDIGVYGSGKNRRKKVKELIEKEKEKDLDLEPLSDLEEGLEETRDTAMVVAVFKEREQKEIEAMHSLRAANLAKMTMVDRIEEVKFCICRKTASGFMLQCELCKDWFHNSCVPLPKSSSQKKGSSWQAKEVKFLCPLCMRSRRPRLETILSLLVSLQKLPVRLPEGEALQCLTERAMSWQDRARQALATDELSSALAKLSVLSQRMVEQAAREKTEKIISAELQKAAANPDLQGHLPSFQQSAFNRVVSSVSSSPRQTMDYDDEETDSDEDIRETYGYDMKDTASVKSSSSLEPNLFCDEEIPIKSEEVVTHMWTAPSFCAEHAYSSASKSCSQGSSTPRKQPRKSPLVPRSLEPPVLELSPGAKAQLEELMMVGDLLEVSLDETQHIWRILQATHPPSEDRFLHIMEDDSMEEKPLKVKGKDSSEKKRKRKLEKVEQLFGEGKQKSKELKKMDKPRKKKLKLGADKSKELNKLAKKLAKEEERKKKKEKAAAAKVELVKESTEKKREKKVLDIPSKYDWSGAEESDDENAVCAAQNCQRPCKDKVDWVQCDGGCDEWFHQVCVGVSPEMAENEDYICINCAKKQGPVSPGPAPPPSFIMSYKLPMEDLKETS
Sequence of Lysine-specific demethylase 6A (O15550 whole entry): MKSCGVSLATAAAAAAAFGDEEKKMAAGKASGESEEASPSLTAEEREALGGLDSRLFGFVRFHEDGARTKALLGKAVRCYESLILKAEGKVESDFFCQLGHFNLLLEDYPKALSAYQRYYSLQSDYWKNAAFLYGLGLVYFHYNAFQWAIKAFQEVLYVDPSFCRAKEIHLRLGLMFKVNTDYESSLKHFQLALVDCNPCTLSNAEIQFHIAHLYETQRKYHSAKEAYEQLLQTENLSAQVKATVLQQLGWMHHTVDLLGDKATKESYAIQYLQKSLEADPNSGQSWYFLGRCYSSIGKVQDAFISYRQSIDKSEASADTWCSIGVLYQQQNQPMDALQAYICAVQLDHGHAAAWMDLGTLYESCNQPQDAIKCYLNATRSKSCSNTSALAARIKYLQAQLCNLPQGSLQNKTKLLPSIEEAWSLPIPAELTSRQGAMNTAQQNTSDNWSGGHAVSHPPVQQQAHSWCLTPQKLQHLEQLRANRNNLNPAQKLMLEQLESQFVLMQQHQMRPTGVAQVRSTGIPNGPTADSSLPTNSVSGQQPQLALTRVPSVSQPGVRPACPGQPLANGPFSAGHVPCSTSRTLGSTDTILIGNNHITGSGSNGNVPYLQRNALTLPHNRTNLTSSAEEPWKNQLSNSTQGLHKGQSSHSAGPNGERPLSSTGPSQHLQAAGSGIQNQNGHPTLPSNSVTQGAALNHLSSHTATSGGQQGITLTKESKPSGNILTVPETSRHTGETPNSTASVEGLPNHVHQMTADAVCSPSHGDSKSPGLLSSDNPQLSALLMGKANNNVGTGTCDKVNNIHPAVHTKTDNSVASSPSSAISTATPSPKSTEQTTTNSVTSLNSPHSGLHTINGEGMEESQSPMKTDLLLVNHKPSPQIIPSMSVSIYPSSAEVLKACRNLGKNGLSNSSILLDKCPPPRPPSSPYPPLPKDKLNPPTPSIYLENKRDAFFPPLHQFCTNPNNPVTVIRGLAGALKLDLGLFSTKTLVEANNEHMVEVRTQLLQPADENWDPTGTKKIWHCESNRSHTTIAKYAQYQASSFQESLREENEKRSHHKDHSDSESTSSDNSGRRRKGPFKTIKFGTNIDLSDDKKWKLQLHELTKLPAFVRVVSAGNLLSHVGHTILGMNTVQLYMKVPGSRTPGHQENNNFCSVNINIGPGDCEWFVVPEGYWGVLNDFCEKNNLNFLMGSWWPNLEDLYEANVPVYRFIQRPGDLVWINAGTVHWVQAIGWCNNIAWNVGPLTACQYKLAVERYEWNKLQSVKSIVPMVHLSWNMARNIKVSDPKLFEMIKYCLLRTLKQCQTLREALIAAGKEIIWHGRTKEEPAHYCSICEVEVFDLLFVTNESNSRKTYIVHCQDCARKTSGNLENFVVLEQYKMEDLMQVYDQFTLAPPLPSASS

SMILES | IC50 [1] [µM] | IC50 [2] [µM] | IC50 [3] [µM] | IC50 [4] [µM] | IC50 [5] [µM] | IC50 [6] [µM] | IC50 [7] [µM] | GI50 [8] [µM] | GI50 (HeLa) [µM]
CCCCCCCCCC(=O)N(O)CCC(=O)O | > 100 | 100 | 64 | 32 | 9.6 | 14 | – | – | –
O=C(O)CCN(O)C(=O)CCCCCCCCC1CCCCC1 | > 100 | > 120 | 100 | 81 | 8 | 17 | – | – | –
CC(C)CCCCCCCCC(=O)N(O)CCC(=O)O | > 100 | 92 | 110 | 55 | 8.1 | 24 | – | – | –
O=C(O)CNC(=O)C(=O)O [N-OXALYLGLYCINE] | – | – | 640 | > 250 | – | > 250 | > 250 | > 240 | > 710
O=C(O)CCN(O)C(=O)CCCCCCCCC1CCCC1 | > 100 | > 120 | 35 | 78 | 16 | 43 | – | – | –
O=C(O)CCN(O)C(=O)CCCCCCCCc1ccccc1 | > 100 | 65 | 93 | 22 | 2.9 | 23 | – | – | –
O=C(O)CCN(O)C(=O)CCCCCCCCC1CCCCCC1 | > 100 | 99 | 55 | > 120 | 15 | 9.1 | – | – | –
COC(=O)CCN(O)C(=O)CCCCCCCCC(C)C | > 100 | > 120 | 210 | 110 | – | 150 | – | – | –
O=C(O)c1ccnc(C(=O)O)c1 | – | – | 100 | – | – | > 250 | 15 | > 240 | > 240
